Active and inactive are the calls of the source. The rule behind the calls is not given here.
Columns and labels:
[1] = Antioxidant activity assessed as vitamin-c equivalents of ferric ion reducing activity by measuring Fe2+ levels using Fe3+-TPTZ by FRAP assay; format: functional
Procedure, shortened: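 Ferric-TPTZ complex reduced to ferrous form, per earlier-described method. Calibration curve from serial dilution of vitamin C standard (100-600 […] as printed). Compound reducing power expressed as vitamin C equivalents, calculated from three independent experiments.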

PC-12 [2] = assay: Cytoprotective activity against H2O2-induced oxidative damage in rat PC12 cells assessed as cell viability at 100 uM preincubated for 0.5 hrs followed by H2O2 addition measured after 2 hrs by MTT assay relative to control; format: functional; settings: read-out: Activity
Procedure, shortened: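 PC12 cells in RPMI-1640 with 10% FBS, plated at 5×10^5 per well, 24 h. Compound in DMSO added 0.5 h before 100 µM H2O2, then 2 h injury. MTT for 4 h, formazan dissolved in DMSO, OD 490 nm. Viability normalised to DMSO controls (100%). Mean of three independent experiments.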

PC-12 [3] = assay: Cytoprotective activity against H2O2-induced oxidative damage in rat PC12 cells assessed as reduction in morphological changes by measuring membrane blebbing at 10 to 100 uM preincubated for 0.5 hrs followed by H2O2 addition measured after 2 hrs; format: functional, cell-based
Procedure, shortened: (§1)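 PC12 cells plated 5×10^5 cells/well and grown 24 h, then given test agent (10 and 100 µM) for 0.5 h before 100 µM H2O2 for 2 h. Controls received medium with 0.1% DMSO. Cell shrinkage and blebbing were inspected by microscopy at 200×.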

PC-12 [4] = assay: Cytoprotective activity against H2O2-induced apoptosis in rat PC12 cells assessed as late apoptotic cells at 10 uM preincubated for 0.5 hrs followed by H2O2 addition measured after 2 hrs by Annexin V-FITC/propidium iodide staining based flow cytometry (reference value: 57.5%); format: functional
PC-12 [5] = assay: Cytoprotective activity against H2O2-induced apoptosis in rat PC12 cells assessed as necrotic cells at 100 uM preincubated for 0.5 hrs followed by H2O2 addition measured after 2 hrs by Annexin V-FITC/propidium iodide staining based flow cytometry (reference value: 2%); format: functional
PC-12 [6] = assay: Cytoprotective activity against H2O2-induced apoptosis in rat PC12 cells assessed as apoptotic cells at 100 uM preincubated for 0.5 hrs followed by H2O2 addition measured after 2 hrs by Annexin V-FITC/propidium iodide staining based flow cytometry (reference value: 60.7%); format: functional
PC-12 [7] = assay: Cytoprotective activity against H2O2-induced oxidative damage in rat PC12 cells assessed as reduction in morphological changes by measuring cell shrinkage at 10 to 100 uM preincubated for 0.5 hrs followed by H2O2 addition measured after 2 hrs; format: functional, cell-based; procedure, shortened: as §1
PC-12 [8] = assay: Cytoprotective activity against H2O2-induced apoptosis in rat PC12 cells assessed as early apoptotic cells at 10 uM preincubated for 0.5 hrs followed by H2O2 addition measured after 2 hrs by Annexin V-FITC/propidium iodide staining based flow cytometry (reference value: 3.2%); format: functional
PC-12 [9] = assay: Cytoprotective activity against H2O2-induced apoptosis in rat PC12 cells assessed as necrotic cells at 10 uM preincubated for 0.5 hrs followed by H2O2 addition measured after 2 hrs by Annexin V-FITC/propidium iodide staining based flow cytometry (reference value: 2%); format: functional
PC-12 [10] = assay: Cytoprotective activity against H2O2-induced apoptosis in rat PC12 cells assessed as live cells at 10 uM preincubated for 0.5 hrs followed by H2O2 addition measured after 2 hrs by Annexin V-FITC/propidium iodide staining based flow cytometry (reference value: 37.3%); format: functional
PC-12 [11] = assay: Cytoprotective activity against H2O2-induced apoptosis in rat PC12 cells assessed as live cells at 100 uM preincubated for 0.5 hrs followed by H2O2 addition measured after 2 hrs by Annexin V-FITC/propidium iodide staining based flow cytometry (reference value: 37.3%); format: functional
PC-12 [12] = assay: Cytoprotective activity against H2O2-induced apoptosis in rat PC12 cells assessed as late apoptotic cells at 100 uM preincubated for 0.5 hrs followed by H2O2 addition measured after 2 hrs by Annexin V-FITC/propidium iodide staining based flow cytometry (reference value: 57.5%); format: functional
PC-12 [13] = assay: Cytoprotective activity against H2O2-induced apoptosis in rat PC12 cells assessed as early apoptotic cells at 100 uM preincubated for 0.5 hrs followed by H2O2 addition measured after 2 hrs by Annexin V-FITC/propidium iodide staining based flow cytometry (reference value: 3.2%); format: functional
PC-12 [14] = assay: Cytotoxicity against rat PC12 cells assessed as effect on cell viability at 100 uM after 48 hrs by MTT assay; format: cell-based; settings: pc-12, 48 h
Procedure, shortened: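 Rat PC12 cells at 5×10^5 per well, grown 24 h, then exposed 48 h to compound in DMSO. MTT added for 4 h, formazan dissolved in DMSO, absorbance 490 nm. Viability relative to DMSO-treated controls. Triplicate tests.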

O=C1c2c(O)cc(O)c(-c3ccc(O)c(O)c3)c2OC1Cc1ccc(O)c(O)c1 (centres undefined)
Activity [1]: 376 mgequiv/mmol | viability at 100 µM (PC-12 [2]): 100%

O=C1/C(=C/c2ccc(O)c(O)c2)Oc2cc3oc4cc(O)c(O)cc4c3c(O)c21
Activity [1]: 277 mgequiv/mmol

O=C1c2c(cc3oc4cc(O)c(O)cc4c3c2O)OC1Cc1ccc(O)cc1 (centres undefined)
Activity [1]: 253 mgequiv/mmol

O=C1/C(=C/c2ccc(O)c(O)c2)Oc2cc(O)c(-c3ccc(O)c(O)c3)c(O)c21
Activity [1]: 372 mgequiv/mmol | viability at 100 µM (PC-12 [2]): 100%

O=c1cc(-c2ccc(O)cc2)oc2c(-c3ccc(O)c(O)c3)c(O)cc(O)c12
Activity [1]: 271 mgequiv/mmol

O=C1CC(c2ccc(O)cc2)Oc2c1c(O)cc1oc3cc(O)c(O)cc3c21 (racemic)
Activity [1]: 224 mgequiv/mmol

O=C1c2c(cc(O)c(-c3ccc(O)c(O)c3)c2O)OC1Cc1ccc(O)c(O)c1 (centres undefined)
Activity [1]: 394 mgequiv/mmol

O=C1c2c(O)cc3oc4cc(O)c(O)cc4c3c2OC1Cc1ccc(O)cc1 (centres undefined)
Activity [1]: 248 mgequiv/mmol

O=C1c2c(cc3oc4cc(O)c(O)cc4c3c2O)OC1Cc1ccccc1 (centres undefined)
Activity [1]: 227 mgequiv/mmol

O=C1/C(=C/c2ccc(O)c(O)c2)Oc2c1c(O)cc(O)c2-c1ccc(O)c(O)c1
Activity (PC-12 [3]): Active | Activity (PC-12 [4]): 3.5% | Activity (PC-12 [5]): 0.4% | Activity (PC-12 [6]): 4.1% | Activity (PC-12 [7]): Active | Activity (PC-12 [8]): 2.4% | Activity [1]: 318 mgequiv/mmol | Activity (PC-12 [9]): 0.4% | Activity (PC-12 [10]): 93.6% | Activity (PC-12 [11]): 95.6%

O=C1/C(=C/c2ccccc2)Oc2cc3oc4cc(O)c(O)cc4c3c(O)c21
Activity [1]: 134 mgequiv/mmol

O=C1c2c(O)cc3oc4cc(O)c(O)cc4c3c2OC1Cc1ccccc1 (centres undefined)
Activity [1]: 262 mgequiv/mmol

O=C1/C(=C/c2ccccc2)Oc2c1c(O)cc(O)c2-c1ccc(O)c(O)c1
Activity [1]: 269 mgequiv/mmol

O=C1CC(c2ccc(O)cc2)Oc2cc3oc4cc(O)c(O)cc4c3c(O)c21 (racemic)
Activity [1]: 260 mgequiv/mmol

O=C1/C(=C/c2ccc(O)c(O)c2)Oc2c1c(O)cc1oc3cc(O)c(O)cc3c21
Activity [1]: 260 mgequiv/mmol

O=C(O)c1cc(O)c(O)c(O)c1 [GALLIC ACID]
Activity (PC-12 [3]): Active | Activity (PC-12 [4]): 10% | Activity (PC-12 [5]): 0.4% | Activity (PC-12 [7]): Active | Activity (PC-12 [12]): 2.1% | Activity (PC-12 [8]): 2.5% | Activity [1]: 333 mgequiv/mmol | Activity (PC-12 [9]): 1.7% | Activity (PC-12 [10]): 85.8% | Activity (PC-12 [13]): 0.7% | Activity (PC-12 [11]): 96.7%

O=c1cc(-c2ccc(O)cc2)oc2cc3oc4cc(O)c(O)cc4c3c(O)c12
Activity [1]: 116 mgequiv/mmol

O=C1/C(=C/c2ccc(O)cc2)Oc2c1c(O)cc(O)c2-c1ccc(O)c(O)c1
Activity [1]: 263 mgequiv/mmol

O=C1/C(=C/c2ccc(O)cc2)Oc2cc3oc4cc(O)c(O)cc4c3c(O)c21
Activity [1]: 264 mgequiv/mmol

O=C1c2c(cc3oc4cc(O)c(O)cc4c3c2O)OC1Cc1ccc(O)c(O)c1 (centres undefined)
Activity [1]: 396 mgequiv/mmol | Activity (PC-12 [14]): Toxic

O=C1/C(=C/c2ccccc2)Oc2c1c(O)cc1oc3cc(O)c(O)cc3c21
Activity [1]: 116 mgequiv/mmol

O=C1c2c(O)cc3oc4cc(O)c(O)cc4c3c2OC1Cc1ccc(O)c(O)c1 (centres undefined)
Activity [1]: 373 mgequiv/mmol

O=C1/C(=C/c2ccc(O)cc2)Oc2cc(O)c(-c3ccc(O)c(O)c3)c(O)c21
Activity [1]: 241 mgequiv/mmol

O=c1cc(-c2ccc(O)cc2)oc2c1c(O)cc1oc3cc(O)c(O)cc3c12
Activity [1]: 137 mgequiv/mmol

O=C1/C(=C/c2ccc(O)cc2)Oc2c1c(O)cc1oc3cc(O)c(O)cc3c21
Activity [1]: 270 mgequiv/mmol

O=C1/C(=C/c2ccccc2)Oc2cc(O)c(-c3ccc(O)c(O)c3)c(O)c21
Activity [1]: 237 mgequiv/mmol

O=c1cc(-c2ccc(O)cc2)oc2cc(O)c(-c3ccc(O)c(O)c3)c(O)c12
Activity [1]: 276 mgequiv/mmol

From ChEMBL document CHEMBL4118083, “Synthesis and anti-oxidant activity evaluation of (±)-Anastatins A, B and their analogs” (Eur J Med Chem, 2017)
